MBD2 inh – blocks human MBD2 binding to methylated DNA. Q9UBB5. TR-FRET, MBD2 binding to methylated oligonucleotide. inhibition, % at 4.4 µM. 0.31% of 370,000 active. AID 686964; in the data active = inhibition above about 13%
Target sequence (Q9UBB5 whole entry, looked up): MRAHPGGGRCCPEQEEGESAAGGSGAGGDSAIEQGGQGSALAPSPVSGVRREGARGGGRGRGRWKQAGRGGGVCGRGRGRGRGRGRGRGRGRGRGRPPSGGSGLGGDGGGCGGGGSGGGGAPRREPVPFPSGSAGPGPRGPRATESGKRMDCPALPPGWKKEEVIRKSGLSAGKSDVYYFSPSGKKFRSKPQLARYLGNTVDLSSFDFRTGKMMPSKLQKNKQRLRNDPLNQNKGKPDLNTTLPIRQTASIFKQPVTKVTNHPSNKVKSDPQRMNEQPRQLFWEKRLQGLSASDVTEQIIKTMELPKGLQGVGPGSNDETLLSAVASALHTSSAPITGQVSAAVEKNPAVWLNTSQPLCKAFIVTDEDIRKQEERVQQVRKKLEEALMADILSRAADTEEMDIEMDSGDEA
UHRF1 MBD2 ctr – human UHRF1 methylated DNA binding inhibitors; Q96T88; AID 687016; inhibition, % at 4.4 µM; UHRF1 binding to methylated oligo, TR-FRET; 0.75% of 370,000 active; in the data active = inhibition above about 21%;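 note: UHRF1 SRA domain binding a hemimethylated CpG hairpin DNA probe; 0% = median of test compound wells and 100% = reference inhibitor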
DDE Tn7 FP inh – DD(E)-Tn7 binding inhibition, primary FP screen; P02675; 0.13% of 370,000 active; inhibition, % at 8.3 µM; FP displacement of FITC-Tn7 peptide from fibrin DD(E); 0% = median of compound wells per plate;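 active = inhibition above the mean of compounds falling within the control limits plus 3 SD of them, cut at about 14% in these data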;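 note: 0% = plate median of compound wells and 100% = 10 µM Aha-Tn7 peptide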
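system = human fibrin DD(E) protein | quantity = DD(E) 2 µM final | medium = Tris/NaCl/CaCl2 buffer, pH 7.8 | also added = labelled Tn7 tracer, 0.1 µM | compound dosing = single point at 8.3 µM | timing = compound with protein 10 min, then 3 h after probe, room temperature | signal = FP measurement | benchmarks = Aha-Tn7 high control | repeats = one replicate per compound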
Tn6 DDE FP – disrupts Tn6 cyclic peptide binding to fibrin D-Dimer-E complex. Fibrin DD(E) TRITC-Tn6 fluorescence polarization displacement. 0.21% of 370,000 active. inhibition, % at 8.3 µM. AID 720509;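 active = inhibition above a per-campaign cutoff: mean of compounds within control limits plus 3 SD, cut at about 15% in these data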;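 note: 0% = median of all compound wells on the plate and 100% = blocking peptide control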
LEDGF integ inh – blocks HIV-1 LEDGF/p75-dependent DNA integration; TR-FRET IN-LEDGF/p75 DNA integration, Eu/Cy5; inhibition, % at 3.7 µM; 0.64% of 370,000 active; AID 743269;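 active = inhibition above the screen-wide mean plus 3 SD, cut at about 13% in these data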;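 note: signal is the Cy5 over europium emission ratio at 671 and 618 nm; 0% = plate median of compound wells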
TDP2 inh – TDP2 (human) inhibition, absorbance primary screen; 0.34% of 370,000 active; recombinant TDP2, T5PNP hydrolysis, p-nitrophenol absorbance 415 nm; AID 720702; inhibition, % at 12.8 µM; O95551;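 active = inhibition above the mean of all tested compounds plus 3 SD, set per campaign, cut at about 25% in these data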;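 note: 0% = DMSO with enzyme and 100% = buffer with substrate but no TDP2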
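Assay system: recombinant human TDP2 / Reagent: T5PNP substrate at 5 mM, a TopII-DNA adduct mimic / Measured by: epi absorbance from released p-nitrophenol / Evaluation: % inhibition relative to enzyme-containing and enzyme-free wells / Control set: enzyme-free and DMSO wells / Replicates: each compound tested once, singlicate / Schedule: enzyme reaction with compound for 2 h at 37 °C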
Tn6 DDE ctr – DD(E)-Tn6 binding inhibition, counter-screen; shares compounds with Tn6 DDE FP; Fibrin DD(E), TRITC-Tn6 fluorescence polarization displacement; 0% = median of compound wells, not DMSO; inhibition, % at 8.3 µM; 2% of 680 active; AID 720621;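 active = inhibition above the mean of test compounds lying between the control limits plus 3 SD of those, cut at about 14% in these data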;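 note: 0% = median of compound wells and 100% = wells with Aha-Tn7 blocking peptide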
Tn6 DDE conf – confirmation of inhibitors of Tn6 binding to human fibrin DD(E). shares compounds with Tn6 DDE FP. FP displacement of TRITC-Tn6 peptide from DD(E); 0% = per-plate median of test wells. inhibition, % at 8.3 µM. 10% of 680 active;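 active = inhibition above the mean of compounds lying within the control limits plus 3 SD, cut at about 16% in these data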;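 note: 100% = high control wells holding a competing inhibitor peptide at 10 µM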
Starred values were filed as active, the others as inactive; / = no result shown. A selection: hits, their analogues and other compounds. The true share with any hit is near 1.9%.

SMILES	MBD2 inh	UHRF1 MBD2 ctr	DDE Tn7 FP inh	Tn6 DDE FP	LEDGF integ inh	TDP2 inh	Tn6 DDE ctr	Tn6 DDE conf
CCCc1cc(=O)[nH]c(SCC(=O)Nc2nc(-c3ccccc3)cs2)n1	1	3	0	2	0	-4	/	/
O=C1CCC/C1=C/Nc1ccc2c(c1)OCO2	-5	-3	12	21*	3	7	3	3
CN(c1ccccc1)S(=O)(=O)c1ccc(Cl)c(C(=O)Nc2ccc(-c3nc4ccccc4[nH]3)cc2)c1	5	1	11	39*	-2	2	-1	21*
Cc1cc(C(F)(F)F)n2nc(-c3cnn(C)c3C(F)(F)F)c(Cl)c2n1	-1	2	0	16*	1	5	9	5
Cc1[nH]c2ccccc2c1CC(=O)Nc1ccc(Nc2cccnc2)c(-c2ccc(-c3ccccc3)cc2F)c1	0	-4	-5	1	-2	-3	/	/
COC(=O)C1CN(Cc2ccccc2)CCS(=O)(=O)N1Cc1ccc(C)cc1 (centres undefined)	2	1	1	7	3	0	/	/
CC(=O)c1cc(-c2ccccc2)n(CC(=O)NCc2ccc(Cl)cc2)c1C	2	-3	0	3	-1	6	/	/
O=C(NCC(=O)N1CCN(S(=O)(=O)c2cccc(F)c2)CC1)c1ccc(Br)o1	-1	1	-2	16*	-2	-4	14	4
CNC(=O)c1cc(Oc2ccc(NC(=O)Nc3ccc(Cl)c(C(F)(F)F)c3)cc2)ccn1	1	3	-2	34*	2	0	-1	-2
C=CCN1C(=O)[C@H](CC(=O)NCCCOCCCC)[C@@]2(C(=O)OCC)CCCC=C12	-6	-3	0	-5	7	-15	/	/
Cc1cc2ccccc2n1CCNC(=O)c1ccc(S(=O)(=O)N2CCCCC2)cc1	-1	-1	0	62*	-3	8	-4	31*
O=S(=O)(Nc1cccc(-c2cn3cccnc3n2)c1)c1ccc(-c2ccccc2)cc1	4	1	-3	20*	-2	7	1	-6
COc1ccc(-n2c(=S)[nH]c3cc(C(=O)Nc4ccc(OC)c(OC)c4)ccc3c2=O)cc1	0	-3	-2	17*	-1	-1	-3	-12
CNc1oc(-c2ccccc2)nc1S(=O)(=O)c1ccc(C)cc1	12	4	5	-6	-6	-9	/	/
Cc1ccc(S(=O)(=O)NCC2CCCO2)cc1 (centres undefined)	2	2	2	-8	2	-15	/	/
CCn1nnnc1SCC(=O)Nc1nc(C)c(C)s1	-4	0	3	16*	-5	-3	3	2
O=C(OCCCc1cc2ccccc2c(=O)o1)c1ccc(C(F)(F)F)cc1	3	-1	6	-2	-3	-4	/	/
CN1c2ccc(C#CC3CC3)cc2[C@@H]2[C@@H](CCN2C(=O)C2CCOCC2)[C@H]1CO	-3	0	-6	1	-4	2	/	/
Cc1ccc(S(=O)(=O)NCCC(=O)OCc2ccc([N+](=O)[O-])cc2)cc1C	-1	-2	-2	18*	1	14	5	5
Nc1cc(C(=O)O)ccc1Nc1ccccc1	2	0	-3	18*	-2	1	6	-5
O=C1CCCC/C1=C\Nc1ccc(O)cc1	-7	-4	5	27*	11	4	4	0
CCCCNC(=O)CCC(=O)Nc1ccc2nc(N3CCCCC3)cc(C)c2c1	-3	-1	5	16*	-2	-17	4	3
COc1ccccc1N1CCN(/N=C/c2ccc(C(=O)O)cc2)CC1	-3	1	-6	17*	-3	13	-3	-8
CC1CCN(C(=S)NC(=O)c2ccc(C(C)(C)C)cc2)CC1	-2	0	1	5	11	-12	/	/
CC1(C)c2ccccc2N2CC(=O)N(CC(N)=O)C21C (centres undefined)	-12	-6	-12	76*	-1	-8	-3	-5
SMILES	MBD2 inh	UHRF1 MBD2 ctr	DDE Tn7 FP inh	Tn6 DDE FP	LEDGF integ inh	TDP2 inh	Tn6 DDE ctr	Tn6 DDE conf
Cc1ccc(-n2c(SCC(=O)Nc3cccc4ccccc34)nnc2-c2cccs2)cc1	-1	1	-4	-1	5	-1	/	/
CCOc1ccc(S(=O)(=O)n2c(C)nc3ccccc32)cc1	-5	4	-2	1	6	-19	/	/
Cc1ccc(NC(=O)CS(=O)CC(=O)Nc2ccccc2-c2ccc(C)o2)cc1 (centres undefined)	-6	-3	8	22*	-1	2	-1	-3
CCOc1ccc(Cl)cc1C(c1c(C)[nH][nH]c1=O)c1c(C)[nH][nH]c1=O	-10	-10	5	-1	1	2	/	/
CN(C)/C=C1\N=C(c2cccnc2Oc2ccc(Cl)cc2)OC1=O	-5	1	-3	-3	3	2	/	/
COc1cc2c(cc1OC)[C@](C)(c1ccccc1)C[C@@H]2NCC=C(C)C	-5	-1	-5	-5	0	-11	/	/
Cc1cc(C(C)(C)C)cc(S(=O)(=O)NCCc2ccncc2)c1C	1	-3	0	21*	3	13	-5	-8
OCCN1CCN(CCOc2cccc(Cl)c2)CC1	-3	-2	-7	17*	2	5	0	-4
CCCCCCCCN1C(=O)[C@@H](CC(=O)NCCCOC)C[C@@]2(C(=O)OC)C1=C[C@H](COCc1ccccc1)O[C@@H]2C	2	0	7	6	-3	2	/	/
CCO/C(C)=N/Oc1cccc(N(C)C)c1	-4	29*	8	19*	-2	-5	3	2
O=C(Nc1cccc(Cl)c1)NN(c1ccccc1)C1CCS(=O)(=O)C1 (centres undefined)	0	16	2	2	1	5	/	/
Cc1cc2ncc(S(=O)(=O)C(C)(C)C)c(N)n2n1	-5	1	0	17*	-1	-4	8	3
Nc1nnc(CCC2CCCCC2)s1	-3	0	-1	17*	-1	-7	4	2
O=C(NCc1ccccc1)C1=C[C@H](c2ccccc2)C[C@H](OCc2ccc(CO)cc2)O1	-2	-4	5	-1	-2	-17	/	/
Cc1ccccc1C(=O)Nc1ccc(-c2nc3ccc(C(=O)c4ccccc4)cc3[nH]2)cc1	-1	0	-2	38*	-2	12	14*	22*
Cc1ccc(-c2cc(C(=O)NN=Cc3c4ccccc4cc4ccccc34)[nH]n2)cc1C	-1	-1	3	-5	-2	4	/	/
CC(c1cc(F)ccc1O)c1c[nH]c2ccccc12 (centres undefined)	1	0	-1	4	2	7	/	/

Assay outcomes (PubChem BioAssay)
